# Sampled rows, rich in hits. Any-hit rate of the full collection: about 2.7%.
# NR2E3 ag-1: inhibitors of NR2E3-RetCOR corepressor binding, primary screen, NR2E3 agonist project, biochemical, TR-FRET, GST-NR2E3, biotin-RetCOR; Photoreceptor-specific nuclear receptor (Homo sapiens), Q9Y5X4; 1536-well; inhibition of corepressor binding, % at 4.78 µM; 0.12% of 320,000 active;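 active means percent inhibition above the cutoff of mean plus 3 SD of all tested compounds, set per screening campaign, cut at about 20% in these data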;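 further: 0% = DMSO wells and 100% = biotin wells as full block of FRET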
# Target sequence (Q9Y5X4 whole entry, looked up): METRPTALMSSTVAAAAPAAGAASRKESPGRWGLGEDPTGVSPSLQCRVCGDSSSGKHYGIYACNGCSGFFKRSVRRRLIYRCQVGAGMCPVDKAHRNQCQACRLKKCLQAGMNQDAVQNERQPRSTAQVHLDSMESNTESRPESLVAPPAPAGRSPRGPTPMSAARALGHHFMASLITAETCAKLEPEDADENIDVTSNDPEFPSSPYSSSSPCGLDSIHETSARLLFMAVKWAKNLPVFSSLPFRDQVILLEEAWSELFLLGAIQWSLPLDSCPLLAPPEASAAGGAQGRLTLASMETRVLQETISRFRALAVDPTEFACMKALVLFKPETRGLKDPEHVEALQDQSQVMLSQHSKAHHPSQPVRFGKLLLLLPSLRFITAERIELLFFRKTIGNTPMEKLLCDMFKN
#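 Material – GST-tagged NR2E3 plus biotinylated RetCOR corepressor · Quantity – NR2E3 fusion 1.35 nM · Times – 5 h incubation at 4 °C · Medium – pH 7.5 Tris-based buffer · Technique – TR-FRET, Eu(K)-anti-GST donor, streptavidin-D2 acceptor, ex 340, em 617/671 nm · Benchmarks – high control biotin, low control 0.6% DMSO · Format – 1536-well plates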
# NR2E3 ag-2: NR2E3 agonists in two-hybrid cells, primary screen, cell-based, luminescence, CHO-S, Gal4-NCOR/VP16-NR2E3. Photoreceptor-specific nuclear receptor (Homo sapiens), Q9Y5X4. luciferase. inhibition of corepressor binding, % at 3.98 µM. 0.35% of 360,000 active;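 active means inhibition above the mean of all tested compounds plus 3 SD, cut at about 70% in these data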;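 further: 0% = DMSO with NR2E3 transfected cells and 100% = cells lacking NR2E3 construct; higher means lower luciferase signal from less NR2E3 corepressor binding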
# MC4R antagonist: MC4R antagonists of cAMP signaling, primary screen, cell-based, TR-FRET, antagonist arm of biased-ligand search | 0.48% of 360,000 active | MC4R-expressing cells, MTII-stimulated cAMP, LANCE TR-FRET | inhibition, % at 6.5 µM | Melanocortin receptor 4 (Homo sapiens), P32245;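 active means inhibition above its plate's cutoff, the mean of tested wells on that plate plus 3 SD, cut at about 29% in these data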;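 further: 0% = Melanotan II alone and 100% = Melanotan II plus saturating MCL0020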
#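 System: U2OS cells stably expressing human melanocortin 4 receptor (MC4R). Reagent: Melanotan II challenge after compound preincubation. Doses: 6.5 µM. Times: 30-min compound, 1-h challenge, 1-h detection, room temperature. Measured by: TR-FRET with Eu-cAMP and labeled anti-cAMP, 671 nm. Replicates: singlicate.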
# MC4R barr agon: MC4R agonists recruiting beta-arrestin, primary screen, cell-based, luminescence, agonist arm of biased-ligand search; Melanocortin receptor 4 (Homo sapiens), P32245; U2OS MC4R beta-arrestin complementation; percent of melanotan II response, DMSO zero; activation, % at 8.9 µM; 0.98% of 360,000 active; AID 540308, 2011;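 active means activation above a per-plate cutoff, the mean activation of sample wells on that plate plus 3 SD, cut at about 8% in these data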
# PG9 binder: binders of HIV-1 gp120 antibody PG9, primary screen, biochemical, TR-FRET; HIV-1 gp120 / PG9 antibody interaction; TR-FRET gp120-PG9 antibody binding; inhibition, % at 6.7 µM; 0.43% of 360,000 active; in the data active means inhibition above about 8.5%
# NR1D1 modulator: modulators of Rev-erb alpha DNA binding, primary screen, biochemical, FITC-DNA, fluorescence polarization, uHTS; Nuclear receptor subfamily 1 group D member 1 (Homo sapiens), P20393; Rev-erbα–FITC-DNA binding, 90 min; activity, % at 10 µM; 0.79% of 370,000 active; AID 1259318, 2017;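 active means activity above about 14%, limit read from the data; passing the limit was not always enough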;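 further: 0% = DMSO wells with 35 nM protein and 100% = DMSO wells with 750 nM protein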
# U2OS cAMP counter: nonselective cAMP signaling inhibitors, parental cells, counter-screen for MC4R biased antagonist project, cell-based, TR-FRET, U2OS, forskolin, triplicate. LANCE TR-FRET. inhibition, % at 6.5 µM. 26% of 1,600 active. shares compounds with MC4R antagonist;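 active means mean inhibition over triplicates above the low-control well mean plus 3 SD, set per campaign, cut at about 13% in these data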;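 further: signal is single emission at 671 nm which falls as cellular cAMP rises; 0% = forskolin-stimulated wells and 100% = buffer without forskolin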
# MC4R antag conf: MC4R cAMP antagonists, retest, confirmation, cell-based, TR-FRET | shares compounds with MC4R antagonist | MC4R-expressing cells, MTII-stimulated cAMP | inhibition, % at 6.5 µM | 27% of 1,600 active; in the data active means inhibition above about 29%;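 further: 0% = agonist stimulated wells alone and 100% = agonist stimulated wells plus saturating reference antagonist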
# An asterisk follows results filed as active; x = no result given.
SMILES,NR2E3 ag-1,NR2E3 ag-2,MC4R antagonist,MC4R barr agon,PG9 binder,NR1D1 modulator,U2OS cAMP counter,MC4R antag conf
CC[C@]12c3[nH]c4ccc(Cl)cc4c3CCN1C(=O)[C@@H](CC(=O)NCc1cccc(C(F)(F)F)c1)C[C@@H]2C(=O)N1CCN(C(=O)c2ccco2)CC1,x,-11,1,3,2,9,x,x
COc1ccc(-c2cnc3nc[nH]c(=O)c3n2)cc1,-6,-17,29*,2,0,-4,-2,-2
CCOC(=O)C1C(=O)C=C(N2CCOCC2)CC1c1cccc(OC)c1 (centres undefined),-2,-6,-2,-3,-1,3,x,x
Cc1c(NC(=O)C2CCCN2S(=O)(=O)c2ccccc2)c(=O)n(-c2ccccc2)n1C (centres undefined),2,28,-1,1,-3,1,x,x
C#CC(=O)N(c1ccc(OC)cc1OC)C(C(=O)NC1CCCC1)c1cccs1 (centres undefined),1,-4,43*,9.0*,1,-6,-38,42*
Cc1ccccc1C(=O)NNC(=S)NC(=O)c1ccc(Cl)cc1Cl,-3,39,-1,-4,2,-2,x,x
CC(=O)Nc1ccc(S(=O)(=O)N(C)CC(=O)OCC(=O)NC(C)C23CC4CC(CC(C4)C2)C3)cc1 (centres undefined),0,8,30*,-2,-1,-4,8,18
CCN(CC)S(=O)(=O)c1ccc(Oc2ccccc2)c(N)c1,-5,18,-3,0,0,-4,x,x
COC(=O)Cn1c(CN2CCN(c3ccc(F)cc3)CC2)nc2c1c(=O)n(C)c(=O)n2C,3,13,29*,1,x,x,4,11
N#C/C(=N\Nc1ccccc1Cl)C(=O)c1ccccc1,-1,47,0,-2,0,-4,x,x
O=C1C(F)=CC(COC(c2ccccc2)(c2ccccc2)c2ccccc2)OC1n1cc(F)c(=O)[nH]c1=O (centres undefined),x,4,29*,-5,-1,3,-2,-14
O=C(NC(=S)Nc1cccc([N+](=O)[O-])c1)c1ccccc1,-1,-24,33*,0,-1,-3,1,-9
COc1ccc(CC(=O)Oc2ccc(F)c(F)c2)cc1S(=O)(=O)N1CCOCC1,0,-26,35*,-1,0,-7,13,18
CCCCNC(=O)C1(C)CCCCCN1Cc1cccc2c(OC)cc(C(=O)OCC)cc12 (centres undefined),x,16,30*,-2,1,4,1,4
CS(=O)(=O)N(Cc1ccccc1)c1ccc(C(=O)NCC2CCCO2)cc1 (centres undefined),-2,6,5,0,-2,-6,x,x
COc1cccc(NCc2nnc(SCC(=O)NC3CCS(=O)(=O)C3)n2C2CCCCC2)c1 (centres undefined),-3,5,1,0,2,-3,x,x
CCOCC(=O)Nc1ccccc1C(=O)O,5,-14,30*,-1,0,3,1,-14
CC(=O)Nc1ccc(CCNC(=O)c2ccc3ccccc3c2O)cc1,x,-11,9,1,3,-5,x,x
CCOc1ccc(S(=O)(=O)N2CCC(C(=O)NCc3cccnc3)CC2)cc1Cl,5,10,8,-2,-2,-2,x,x
CCOC(=O)c1sc(N2C(=O)C(O)=C(C(=O)c3ccc(C)o3)C2c2ccc(OC)c(OC)c2)nc1C (centres undefined),4,-24,28,-4,-2,-1,x,x
Cc1nc(=O)c(-c2ccccc2)c(C)n1-c1ccccc1,4,2,31*,2,-2,-1,-6,-3
CCN(CC)S(=O)(=O)c1ccc(NC(=O)COC(=O)c2cc(S(=O)(=O)Nc3ccc(OC)cc3)ccc2O)cc1,2,26,32*,1,-1,-1,1,4
Cc1ccccc1N1CCN(C2CCCN(C(=O)CN3CCCC3=O)C2)CC1 (centres undefined),-2,11,31*,0,-2,2,-2,-4
CNC(=O)c1cc2cc(Cc3ccccc3Cl)ccc2oc1=O,3,-7,6,1,4,11,x,x
Cc1ccc(-c2nnc(Nc3ccc4c(c3)OCO4)c3ccccc23)cc1S(N)(=O)=O,-2,-12,33*,2,-2,4,6,15
SMILES,NR2E3 ag-1,NR2E3 ag-2,MC4R antagonist,MC4R barr agon,PG9 binder,NR1D1 modulator,U2OS cAMP counter,MC4R antag conf
CCCCCCOc1ccc(C(CC(=O)O)C(N)=O)cc1 (centres undefined),0,2,1,0,-2,0,x,x
O=C(CNC(=O)c1ccc(Br)cc1)NCC(=O)OCC(=O)c1ccc([N+](=O)[O-])cc1,-3,15,9,0,-1,-1,x,x
O=C(c1cc(-c2cccc(O)c2)on1)N1CCCC1,-1,-94,31*,-1,-2,-4,0,1
O=c1oc2ccccc2cc1-c1cn2cccnc2n1,1,-86,-1,1,2,3,x,x
c1ccc(COc2ccc(-c3cc4nc(NCCN5CCOCC5)ccn4n3)cc2)cc1,x,-39,33*,2,-1,-2,3,20
Cc1ccc(/C=C2/Sc3ccc(C(=O)N4CCN(C)CC4)cc3NC2=O)cc1,0,14,13,1,-2,-19,x,x
Clc1ccc(-c2nnc(-c3ccc4ccccc4c3)o2)cc1,x,-52,6,1,1,-2,x,x
